Bioassay records from PubChem.
CRFR2-BP ag = CRF-BP/CRF-R2 complex agonism | HEK293 CRF-R2/CRF-BP, calcium dye fluorescence (FLIPR); percent of saturating CRF peptide response | activation, % at 13.2 µM | 0.46% of 350,000 active;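 active means activation of at least 50%, plus an integration ratio under a set limit after plate pattern correction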;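 further: plate controls were neutral control wells without compound for no effect and CRF at EC100 for full effect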
Tn7 DDE FP = DD(E)-Tn7 binding inhibition, primary FP screen; 0.13% of 370,000 active; P02675; inhibition, % at 8.3 µM; AID 720508; FP displacement of FITC-Tn7 peptide from fibrin DD(E); 0% = median of compound wells per plate;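 active means inhibition above the mean of compounds falling within the control limits plus 3 SD of them, cut at about 14% in these data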;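 further: 0% = plate median of compound wells and 100% = 10 µM Aha-Tn7 peptide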
Target sequence (P02675 whole entry, looked up): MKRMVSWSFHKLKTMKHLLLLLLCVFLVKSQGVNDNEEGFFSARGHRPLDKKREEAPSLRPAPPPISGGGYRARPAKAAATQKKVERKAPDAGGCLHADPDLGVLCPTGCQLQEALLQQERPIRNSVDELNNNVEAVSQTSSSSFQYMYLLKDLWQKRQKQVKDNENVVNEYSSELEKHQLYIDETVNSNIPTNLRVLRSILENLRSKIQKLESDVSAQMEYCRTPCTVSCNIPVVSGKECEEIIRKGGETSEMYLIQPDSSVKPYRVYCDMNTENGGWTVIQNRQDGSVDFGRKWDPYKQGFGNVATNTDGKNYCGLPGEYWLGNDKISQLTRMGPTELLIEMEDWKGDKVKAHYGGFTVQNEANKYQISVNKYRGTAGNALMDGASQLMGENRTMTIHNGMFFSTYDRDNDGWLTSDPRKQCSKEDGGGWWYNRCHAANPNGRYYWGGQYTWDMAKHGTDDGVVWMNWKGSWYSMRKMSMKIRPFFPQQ
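Assay system: Human fibrin DD(E) protein | Medium: Tris buffer with calcium and detergent, pH 7.8 | Reagent: 0.1 µM fluorescent Tn7 | Compound dosing: Single point at 8.3 µM | Times: 10 min preincubation, 3 h with tracer, room temperature | Detection: Fluorescence polarization of the labelled Tn7 tracer | Controls: Aha-Tn7 high control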
DDE Tn6 FP inh = DD(E)-Tn6 binding inhibition, primary FP screen; Fibrin DD(E) TRITC-Tn6 fluorescence polarization displacement; inhibition, % at 8.3 µM; 0.21% of 370,000 active; AID 720509;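 active means inhibition above a per-campaign cutoff: mean of compounds within control limits plus 3 SD, cut at about 15% in these data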;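 further: 0% = median of all compound wells on the plate and 100% = blocking peptide control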
CRFBP-R2 block = blocks CRF-induced signaling of the CRF-BP/CRF-R2 complex. 0.59% of 350,000 active. HEK293 CRF-R2/CRF-BP, CRF-induced calcium fluorescence. inhibition, % at 11.8 µM;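 active means inhibition of the ligand-induced calcium signal above about 50% at the single tested concentration, limit read from the data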
Numbers without * were called inactive; . = no result given; + = active, no number. The list is not random: actives were taken first. Their share in the collection is about 1.2%.

SMILES | CRFR2-BP ag | Tn7 DDE FP | DDE Tn6 FP inh | CRFBP-R2 block
COc1ccc(/C=C2\CCC(C3CCCC3)C2=O)cc1OC (stereo not drawn) | 1 | 2 | -1 | 53*
Cn1c(SCC(=O)N/N=C/c2cc([N+](=O)[O-])ccc2O)nnc1-c1ccccc1 | 62* | 1 | 3 | -43
Cc1ccc(S(=O)(=O)Nc2ccc3ccccc3c2[N+](=O)[O-])cc1 | -9 | 5 | -6 | 90*
CN(CCCOC(=O)c1cc2ccccc2o1)C1CN(Cc2cn(Cc3ccccc3C(F)(F)F)nn2)S(=O)(=O)C1 (stereo not drawn) | . | 5 | -2 | .
Nn1c(SCC(=O)Nc2cccc3ccccc23)nnc1-c1n[nH]c2c1CCC2 | . | -1 | -3 | .
Oc1cc2ccccc2cc1-c1n[nH]c(=S)o1 | -2 | -3 | 3 | 61*
Oc1ccccc1C=NCCN=Cc1ccccc1O | -2 | 0 | 6 | 16
O=C(CN1CCN(C(=O)C2CC2)CC1)Nc1ccc(Cl)cc1F | 1 | -2 | -8 | -2
CCNC(=O)CN(C1CCCCC1)S(=O)(=O)c1ccc(F)cc1 | -1 | -4 | 1 | 46
O=C(NC(C(=O)N/N=C/c1cccnc1)c1n[nH]c(=O)c2ccccc12)c1ccccc1 (stereo not drawn) | 96* | 4 | -1 | -58
Cc1nn(-c2cccc([N+](=O)[O-])c2)c(N)c1-c1ccccc1 | 0 | 1 | 2 | 57*
CN=C1S/C(=C/c2cc(C)n(Cc3ccccc3)c2C)C(=O)N1C | . | -7 | -5 | .
CCOC(=O)c1ccc(CNC(=O)Cn2nnc(-c3ccccc3)n2)o1 | 143* | -4 | 1 | -100
COc1ccc(C(=O)C2CCCN(C(=O)c3csc(SC)n3)C2)cc1F (stereo not drawn) | 0 | -2 | -5 | -6
Nc1sc2c(c1C(=O)NCCc1ccccc1)CCC2 | 3 | 3 | -4 | -1
COC(=O)[C@]12C[C@H](CC(=O)NCc3cccs3)C(=O)N(Cc3ccc(Cl)cc3Cl)C1=C[C@H](C(C)(C)C)O[C@@H]2C | . | -3 | 9 | .
COc1cc2c(cc1OC)/C(=C/C(=O)c1cccc([N+](=O)[O-])c1)NCC2 | -2 | 3 | 2 | -2
COc1ccc(-c2cc3nc(C4CCN(C(=O)OC(C)(C)C)CC4)c(C(=O)O)cn3n2)cc1 | -3 | -4 | 1 | 52*
COC(=O)C1=C(C)NC(=O)NC1c1ccc(N2CCC(c3ccccc3)=N2)cc1 (stereo not drawn) | -1 | 1 | -4 | -20
COc1ccc(C2=Nn3c(nnc3-c3ccco3)SC2)cc1 | -6 | -1 | 2 | 68*
CC1(C(=O)Nc2ccc3[nH]ncc3c2)CCN1C(=O)Cc1ccc(-c2ccccc2)cc1 (stereo not drawn) | . | 0 | -6 | .
CCCC1CCC2(CCCN2CCOC(=O)Nc2ccc(Br)cc2)CC1 (stereo not drawn) | . | 3 | 6 | .
COCC(=O)N(C)[C@H]1C[C@H]2c3[nH]c4c(-c5ccc6c(c5)OCO6)cccc4c3CCN2C(=O)[C@H]1[C@H](C)O | . | -1 | 0 | .
CC1(C)CC(=O)C2=C(C1)N(Cc1ccco1)C(=O)C2(NC(=O)c1cccnc1)C(F)(F)F (stereo not drawn) | 0 | 1 | 1 | -10
CC(=O)NC1CC2CCCC(C1)N2C(=O)Nc1c(C)cccc1C (stereo not drawn) | 3 | -4 | -2 | -8
SMILES | CRFR2-BP ag | Tn7 DDE FP | DDE Tn6 FP inh | CRFBP-R2 block
CN1C(=O)C2(N=c3ccccc3=N2)c2ccccc21 | 0 | . | . | 68*
CC(C)(C)C(=O)NC(=S)NNC(=O)c1sc2ccccc2c1Cl | 226* | . | . | -262
O=[N+]([O-])c1ccc(N/N=C/c2sc(N3CCOCC3)nc2-c2ccccc2)c(S(=O)(=O)Nc2ccccc2Cl)c1 | 67* | -3 | 2 | -39
CN1CCS/C1=C\C=C1/SC(=S)N(CC(=O)O)C1=O | 107* | -109 | -9 | -76
N#CCCN(CCCN1CCOCC1)CN1C(=O)c2ccccc2C1=O | 0 | -1 | -4 | -17
O=c1oc2ccccc2nc1/C=C(O)/C=C\c1ccccc1 | 2 | -5 | 0 | -26
O=C(NC1CCCCN(Cc2ccc(Cl)cc2)C1=O)C(c1ccccc1)c1ccccc1 (stereo not drawn) | . | -3 | -6 | .
Cc1ccc(C(=O)c2cc([N+](=O)[O-])ccc2N2CCCCC2)c(C)c1 | 133* | -2 | 2 | -130
COc1ccc(N(C(=O)c2ccco2)C(C(=O)NC2CCCC2)c2ccc(N3CCOCC3)cc2)c(OC)c1 (stereo not drawn) | 0 | 4 | -1 | 53*
C/C(C=NNC(=O)CSc1nnc(-c2ccc(Cl)cc2)n1-c1ccc(C)cc1)=C\c1ccccc1 | . | -10 | -2 | .
OCCOCCN1CCN(C2=Nc3ccccc3Sc3ccccc32)CC1 | -3 | 7 | 4 | 3
CC(C)Oc1ccc(CNC(=S)Nc2ccccc2)cc1Cl | 0 | -3 | 1 | 14
COc1ccc(/C=C/c2c([N+](=O)[O-])c(=O)n(C)c(=O)n2C)cc1O | 1 | 1 | -2 | 52*
CCOC(=O)c1c(NC(=O)c2c(Br)cnn2C)c(C#N)nn1-c1ccccc1 | 0 | -7 | 1 | 67*
N#CC1=C(N)Oc2cc(N)ccc2C1c1cccnc1 (stereo not drawn) | -1 | -8 | 5 | -5
Cc1ccc(S(=O)(=O)NCC(=O)N(CC(=O)NCc2ccco2)Cc2ccccc2)cc1 | 55* | 8 | -2 | -56
O=c1oc2ccc3ccccc3c2cc1-c1nnc(-c2ccccc2)o1 | 2 | 9 | -1 | 61*
O=C(Nc1ccccc1)Nc1ccc(O)c2ccccc12 | 0 | . | . | 70*
C=CCN(CC#Cc1ccccc1)Cc1ccc(OC)cc1 | . | 4 | 1 | .
COc1ccccc1-n1c(SCC(N)=O)nnc1-c1ccc(S(=O)(=O)N2CCCCC2)cc1 | 62* | 1 | -7 | -89
COc1ccc(/C=C2\CCC/C(=C\c3ccc(OC)c(OC)c3OC)C2=O)c(OC)c1OC | -2 | 8 | 1 | 69*
CCCSc1n[nH]c(NC(C)=O)n1 | -1 | 3 | -2 | 56*
O=C(O)CCCN1C(=O)/C(=C\c2ccc(-c3nc4ccccc4s3)o2)SC1=S | 109* | -3 | -5 | -118
C[C@@H]1OC(C2CCCCC2)N(C)[C@H]2C[C@H]3c4[nH]c5cccc(-c6cccc(F)c6)c5c4CCN3C(=O)[C@@H]12 (stereo partly drawn) | . | -2 | 3 | .
O=c1cc[nH]c2c(Cl)cccc12 | -2 | -4 | -14 | 92*
COc1cc(/C=C2\SC(=O)N(c3ccc(Cl)cc3)C2=O)cc([N+](=O)[O-])c1O | 0 | -2 | -2 | 21
C[C@@H]1C[C@H]2[C@@H](Cc3ccccc3)C(=O)N3[C@H](c4ccccc4)[C@H](C)C[C@H]3[C@@H](Cc3ccccc3)C(=O)N2[C@@H]1c1ccccc1 | . | 0 | -4 | .
Cc1cc(C)c2nc3nc(C)c(C)cc3c(N)c2c1 | 71* | 4 | -3 | 111*
CCc1ccccc1N1C(=O)C2CC(C)=C(C)CC2C1=O (stereo not drawn) | 0 | -9 | -1 | 50*
COC(=O)[C@]12C[C@H](CC(=O)NCc3cccs3)C(=O)N(Cc3ccco3)C1=C[C@H](C(C)C)O[C@@H]2C1CC1 | . | 5 | -3 | .
